Values after ≈ are worked out from the molar mass of the structure shown.
Legend:
Format in all cases: functional
[1] = test system: Staphylococcus aureus; assay: Antimicrobial activity against methicillin-susceptible Staphylococcus aureus ATCC 25923 after 18 hrs by broth microdilution method; conditions: ATCC 25923, 18 h
[2] = test system: Staphylococcus aureus; assay: Ratio of MBC for Staphylococcus aureus Microbank 14001 to MIC for Staphylococcus aureus Microbank 14001
Outline: (§1)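 MBC taken as lowest concentration giving >99.9% CFU reduction of the initial inoculum; value is MBC divided by MIC for the same strain.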

[3] = test system: Staphylococcus aureus; assay: Antimicrobial activity against methicillin-susceptible Staphylococcus aureus ATCC 6538 after 18 hrs by broth microdilution method; conditions: ATCC 6538, 18 h
[4] = test system: Bacillus subtilis; assay: Antimicrobial activity against Bacillus subtilis […] after 18 hrs by broth microdilution method
[5] = test system: Staphylococcus aureus; assay: Ratio of MBC for methicillin-susceptible Staphylococcus aureus ATCC 25923 to MIC for methicillin-susceptible Staphylococcus aureus ATCC 25923; outline: as §1
[6] = test system: Staphylococcus aureus; assay: Antimicrobial activity against Staphylococcus aureus Microbank 14001 after 18 hrs by broth microdilution method; conditions: Microbank 14001, 18 h
[7] = test system: Klebsiella pneumoniae; assay: Antimicrobial activity against Klebsiella pneumoniae ATCC 13883 after 18 hrs by broth microdilution method; conditions: ATCC 13883, 18 h
[8] = test system: Bacillus cereus; assay: Antimicrobial activity against Bacillus cereus ATCC 10876 after 18 hrs by broth microdilution method; conditions: ATCC 10876, 18 h
[9] = test system: Staphylococcus epidermidis; assay: Antimicrobial activity against Staphylococcus epidermidis ATCC 12228 after 18 hrs by broth microdilution method; conditions: ATCC 12228, 18 h
[10] = test system: Escherichia coli; assay: Antimicrobial activity against Escherichia coli ATCC 25922 after 18 hrs by broth microdilution method; conditions: ATCC 25922, 18 h
[11] = test system: Micrococcus luteus; assay: Antimicrobial activity against Micrococcus luteus ATCC 10240 after 18 hrs by broth microdilution method; conditions: ATCC 10240, 18 h
[12] = test system: Pseudomonas aeruginosa; assay: Antimicrobial activity against Pseudomonas aeruginosa ATCC 9027 after 18 hrs by broth microdilution method; conditions: ATCC 9027, 18 h
[13] = test system: Staphylococcus aureus; assay: Ratio of MBC for methicillin-susceptible Staphylococcus aureus ATCC 6538 to MIC for methicillin-susceptible Staphylococcus aureus ATCC 6538; outline: as §1
[14] = test system: Proteus mirabilis; assay: Antimicrobial activity against Proteus mirabilis ATCC 12453 after 18 hrs by broth microdilution method; conditions: ATCC 12453, 18 h

Structure (SMILES)	MIC [1] [µM]	Ratio [2]	MIC [3] [µM]	MIC [4] [µM]	Ratio [5]	MIC [6] [µM]	MIC [7] [µM]	MIC [8] [µM]	MIC [9] [µM]	MIC [10] [µM]	MIC [11] [µM]	MIC [12] [µM]	Ratio [13]	MIC [14] [µM]
O=C(O)c1cn(C2CC2)c2cc(N3CCN(Cn4nc(-c5cccc(O)c5)n(-c5ccc(F)cc5)c4=S)CC3)c(F)cc2c1=O	0.76 (≈ 0.479 µg/mL)	<=4	0.38 (≈ 0.24 µg/mL)	0.095 (≈ 0.0599 µg/mL)	<=4	0.38 (≈ 0.24 µg/mL)	0.048 (≈ 0.0303 µg/mL)	0.19 (≈ 0.12 µg/mL)	0.19 (≈ 0.12 µg/mL)	0.012 (≈ 0.00757 µg/mL)	1.55 (≈ 0.978 µg/mL)	0.38 (≈ 0.24 µg/mL)	<=4	0.024 (≈ 0.0151 µg/mL)
O=C(O)c1cn(C2CC2)c2cc(N3CCN(Cn4nc(-c5ccccc5O)n(-c5ccccc5)c4=S)CC3)c(F)cc2c1=O	0.8 (≈ 0.49 µg/mL)	<=4	0.39 (≈ 0.239 µg/mL)	0.39 (≈ 0.239 µg/mL)	<=4	0.19 (≈ 0.116 µg/mL)	0.049 (≈ 0.03 µg/mL)	0.098 (≈ 0.06 µg/mL)	0.098 (≈ 0.06 µg/mL)	0.012 (≈ 0.00735 µg/mL)	1.59 (≈ 0.974 µg/mL)	0.39 (≈ 0.239 µg/mL)	<=4	0.024 (≈ 0.0147 µg/mL)
O=C(O)c1cn(C2CC2)c2cc(N3CCN(Cn4nc(-c5ccc(O)cc5)n(-c5ccc(Cl)cc5)c4=S)CC3)c(F)cc2c1=O	0.76 (≈ 0.492 µg/mL)	<=4	0.37 (≈ 0.239 µg/mL)	0.046 (≈ 0.0298 µg/mL)	<=4	0.093 (≈ 0.0602 µg/mL)	0.093 (≈ 0.0602 µg/mL)	0.18 (≈ 0.116 µg/mL)	0.18 (≈ 0.116 µg/mL)	0.011 (≈ 0.00712 µg/mL)	1.51 (≈ 0.977 µg/mL)	0.18 (≈ 0.116 µg/mL)	<=4	0.012 (≈ 0.00777 µg/mL)
COc1ccc(Cn2c(-c3ccc(O)cc3)nn(CN3CCN(c4cc5c(cc4F)c(=O)c(C(=O)O)cn5C4CC4)CC3)c2=S)cc1	2.97 (≈ 1.95 µg/mL)	<=4	0.75 (≈ 0.493 µg/mL)	0.18 (≈ 0.118 µg/mL)	<=4	0.75 (≈ 0.493 µg/mL)	0.091 (≈ 0.0598 µg/mL)	0.091 (≈ 0.0598 µg/mL)	1.49 (≈ 0.979 µg/mL)	0.046 (≈ 0.0302 µg/mL)	5.95 (≈ 3.91 µg/mL)	0.36 (≈ 0.236 µg/mL)	<=4	0.091 (≈ 0.0598 µg/mL)
O=C(O)c1cn(C2CC2)c2cc(N3CCN(Cn4nc(-c5ccccc5O)n(Cc5ccc(Cl)cc5)c4=S)CC3)c(F)cc2c1=O	0.74 (≈ 0.489 µg/mL)	<=4	0.18 (≈ 0.119 µg/mL)	0.045 (≈ 0.0298 µg/mL)	<=4	0.36 (≈ 0.238 µg/mL)	0.023 (≈ 0.0152 µg/mL)	0.091 (≈ 0.0602 µg/mL)	0.091 (≈ 0.0602 µg/mL)	0.023 (≈ 0.0152 µg/mL)	1.48 (≈ 0.979 µg/mL)	0.36 (≈ 0.238 µg/mL)	<=4	0.046 (≈ 0.0304 µg/mL)
O=C(O)c1cn(C2CC2)c2cc(N3CCN(Cn4nc(-c5ccc(O)cc5)n(Cc5ccccc5)c4=S)CC3)c(F)cc2c1=O	3.11 (≈ 1.95 µg/mL)	<=4	1.56 (≈ 0.978 µg/mL)	0.78 (≈ 0.489 µg/mL)	<=4	1.56 (≈ 0.978 µg/mL)	0.19 (≈ 0.119 µg/mL)	0.19 (≈ 0.119 µg/mL)	0.19 (≈ 0.119 µg/mL)	0.048 (≈ 0.0301 µg/mL)	6.24 (≈ 3.91 µg/mL)	0.38 (≈ 0.238 µg/mL)	<=4	0.024 (≈ 0.015 µg/mL)
O=C(O)c1cn(C2CC2)c2cc(N3CCN(Cn4nc(-c5cccc(O)c5)n(Cc5ccc(Cl)cc5)c4=S)CC3)c(F)cc2c1=O	1.48 (≈ 0.979 µg/mL)	<=4	1.48 (≈ 0.979 µg/mL)	0.18 (≈ 0.119 µg/mL)	<=4	1.48 (≈ 0.979 µg/mL)	0.18 (≈ 0.119 µg/mL)	0.18 (≈ 0.119 µg/mL)	0.18 (≈ 0.119 µg/mL)	0.023 (≈ 0.0152 µg/mL)	2.95 (≈ 1.95 µg/mL)	0.36 (≈ 0.238 µg/mL)	<=4	0.023 (≈ 0.0152 µg/mL)
O=C(O)c1cn(C2CC2)c2cc(N3CCN(Cn4nc(-c5cccc(O)c5)n(-c5ccc(Cl)cc5)c4=S)CC3)c(F)cc2c1=O	0.76 (≈ 0.492 µg/mL)	<=4	0.37 (≈ 0.239 µg/mL)	0.093 (≈ 0.0602 µg/mL)	<=4	0.37 (≈ 0.239 µg/mL)	0.046 (≈ 0.0298 µg/mL)	0.18 (≈ 0.116 µg/mL)	0.093 (≈ 0.0602 µg/mL)	0.012 (≈ 0.00777 µg/mL)	1.51 (≈ 0.977 µg/mL)	0.37 (≈ 0.239 µg/mL)	<=4	0.024 (≈ 0.0155 µg/mL)
COc1ccc(-n2c(-c3ccccc3O)nn(CN3CCN(c4cc5c(cc4F)c(=O)c(C(=O)O)cn5C4CC4)CC3)c2=S)cc1	0.76 (≈ 0.488 µg/mL)	<=4	0.37 (≈ 0.238 µg/mL)	0.093 (≈ 0.0598 µg/mL)	<=4	0.18 (≈ 0.116 µg/mL)	0.047 (≈ 0.0302 µg/mL)	0.37 (≈ 0.238 µg/mL)	0.093 (≈ 0.0598 µg/mL)	0.011 (≈ 0.00707 µg/mL)	1.52 (≈ 0.977 µg/mL)	0.76 (≈ 0.488 µg/mL)	<=4	0.047 (≈ 0.0302 µg/mL)
O=C(O)c1cn(C2CC2)c2cc(N3CCN(Cn4nc(-c5ccccc5O)n(-c5ccc(Cl)cc5)c4=S)CC3)c(F)cc2c1=O	0.76 (≈ 0.492 µg/mL)	<=4	0.18 (≈ 0.116 µg/mL)	0.093 (≈ 0.0602 µg/mL)	<=4	0.093 (≈ 0.0602 µg/mL)	0.023 (≈ 0.0149 µg/mL)	0.18 (≈ 0.116 µg/mL)	0.18 (≈ 0.116 µg/mL)	0.011 (≈ 0.00712 µg/mL)	1.51 (≈ 0.977 µg/mL)	0.37 (≈ 0.239 µg/mL)	<=4	0.011 (≈ 0.00712 µg/mL)
O=C(O)c1cn(C2CC2)c2cc(N3CCN(Cn4nc(-c5ccc(O)cc5)n(-c5ccccc5)c4=S)CC3)c(F)cc2c1=O	1.6 (≈ 0.98 µg/mL)	<=4	0.39 (≈ 0.239 µg/mL)	0.024 (≈ 0.0147 µg/mL)	<=4	0.39 (≈ 0.239 µg/mL)	0.049 (≈ 0.03 µg/mL)	0.098 (≈ 0.06 µg/mL)	0.098 (≈ 0.06 µg/mL)	0.024 (≈ 0.0147 µg/mL)	1.6 (≈ 0.98 µg/mL)	0.2 (≈ 0.123 µg/mL)	<=4	0.049 (≈ 0.03 µg/mL)
CN[C@H](CC(C)C)C(=O)N[C@H]1C(=O)N[C@@H](CC(N)=O)C(=O)N[C@H]2C(=O)N[C@H]3C(=O)N[C@H](C(=O)N[C@H](C(=O)O)c4cc(O)cc(O)c4-c4cc3ccc4O)[C@H](O)c3ccc(c(Cl)c3)Oc3cc2cc(c3O[C@@H]2O[C@H](CO)[C@@H](O)[C@H](O)[C@H]2O[C@H]2C[C@](C)(N)[C@H](O)[C@H](C)O2)Oc2ccc(cc2Cl)[C@H]1O [VANCOMYCIN]						0.68 (≈ 0.986 µg/mL)								
O=C(O)c1cn(C2CC2)c2cc(N3CCN(Cn4nc(-c5ccccc5O)n(-c5ccc(F)cc5)c4=S)CC3)c(F)cc2c1=O	1.55 (≈ 0.978 µg/mL)	<=4	0.38 (≈ 0.24 µg/mL)	0.19 (≈ 0.12 µg/mL)	<=4	0.19 (≈ 0.12 µg/mL)	0.048 (≈ 0.0303 µg/mL)	0.19 (≈ 0.12 µg/mL)	0.38 (≈ 0.24 µg/mL)	0.011 (≈ 0.00694 µg/mL)	3.09 (≈ 1.95 µg/mL)	0.095 (≈ 0.0599 µg/mL)	<=4	0.024 (≈ 0.0151 µg/mL)
O=C(O)c1cn(C2CC2)c2cc(N3CCN(Cn4nc(-c5cccc(O)c5)n(Cc5ccccc5)c4=S)CC3)c(F)cc2c1=O	0.38 (≈ 0.238 µg/mL)	<=4	0.19 (≈ 0.119 µg/mL)	0.048 (≈ 0.0301 µg/mL)	<=4	0.19 (≈ 0.119 µg/mL)	0.048 (≈ 0.0301 µg/mL)	0.096 (≈ 0.0602 µg/mL)	0.096 (≈ 0.0602 µg/mL)	0.006 (≈ 0.00376 µg/mL)	1.56 (≈ 0.978 µg/mL)	0.19 (≈ 0.119 µg/mL)	<=4	0.012 (≈ 0.00752 µg/mL)

— ChEMBL document CHEMBL3421560, “Search for factors affecting antibacterial activity and toxicity of 1,2,4-triazole-ciprofloxacin hybrids” (Eur J Med Chem, 2015)
